High-throughput results deposited in PubChem BioAssay by Broad Institute.
In the library only some 2.1% were active in any assay of this set; here they are far more common.
C2C12 statin: suppressors of simvastatin-induced myotoxicity in C2C12 myotubes; ATP luminescence, 48 h; scaled: DMSO 0, geranylgeraniol control 100; rescue of ATP level, % at 7.49 µM; hit rate 0.78% among 330,000;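 active means mean ATP rescue above about 67%, or every replicate alone reaching that limit, limit read from the data, passing the limit was not always enough; inconclusive means no clear call, values can overlap the other calls; inactive means mean under the limit and some replicate under it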;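 further: myotubes were challenged with 10 µM simvastatin during compound exposure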
DENV2 CPE: inhibitors of DENV2 cytopathic effect; DENV2-infected cells, cytopathic effect rescue, plate reader; CPE inhibition, % at 9.99 µM; hit rate 1.7% among 350,000; in the data active means CPE inhibition above about 20%, passing the limit was not always enough; inconclusive means no clear call, values can overlap the other calls; tested in BHK-21 cells
Cneo AK release: Cryptococcus neoformans lysis via adenylate kinase release | C. neoformans lysis, adenylate kinase release luminescence, 4 h; normalised: neutral wells 0, clomiphene wells 100 | lysis activity, % at 15 µM | hit rate 0.2% among 360,000 | AID 651654;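 active means mean lysis activity across replicates of at least 80%, whatever share of replicates individually reach that level; inactive means mean lysis activity below 80%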
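Test system: log-phase Cryptococcus neoformans yeast cells; Quantity: yeast cell density of 5 × 10^6 cells/mL; Buffer or medium: YPD; Doses: single compound concentration per well; Timing: 4 h at 37 °C static, read 1 h later; Measured by: AK luminescence; Read-out basis: lysis from increased AK signal; Control set: Clomiphene as positive control.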
XiGFP reactiv: X-chromosome reactivation activator; hit rate 0.055% among 360,000; XiGFP mouse fibroblasts, % GFP-positive cells imaging, 3 d; cells co-treated with 5-aza-dC sensitizer; scaled so ellipticine positive control = 100%; activation, % at 7.58 µM; AID 743238;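 active means mean normalized replicate activation at least 10% and every replicate at or above 10%; inconclusive means only one of the two criteria met; inactive means mean below 10% and not all replicates reach 10%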
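System: 68-5-11 XiGFP fibroblast line | Buffer or medium: DMEM containing 5-aza-dC | Compound: Single point | Times: Compounds 3 days, fix/stain 15 min at room temperature | Benchmarks: Positive control ellipticine, 6 µM final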
Large screens that a line does not name were inactive; ! = not active in a repeat.

CCCC(=O)Nc1ccc2c(c1)OC[C@@H](C)N(Cc1ccccn1)C[C@H](C)[C@@H](OC)CN(C)C2=O	DENV2 CPE 63.6
O=C(C[C@H]1CC[C@@H]2[C@H](COC[C@@H](O)CN2Cc2cc(F)ccc2F)O1)N1CCc2ccccc2C1	none
COc1ccc(NC(=O)Nc2ccc3c(c2)C(=O)N([C@@H](C)CO)C[C@H](C)[C@@H](CN(C)C(=O)c2ccccc2)OCCCC[C@H](C)O3)cc1	none
N#C[C@@H]1[C@H](c2ccc(-c3ccccc3F)cc2)[C@H](CO)N1C(=O)C1CC1	DENV2 CPE 87
C[C@@H]1CN([C@@H](C)CO)C(=O)c2cc(NC(=O)CCN3CCOCC3)ccc2O[C@@H]1CN(C)Cc1ccc2c(c1)OCO2	none
O=C(Nc1nccs1)[C@H]1[C@H](CO)[C@H]2Cn3c(cccc3=O)[C@H]2N1C(=O)C1CC1	none
COc1cccc(-c2ccc([C@@H]3[C@@H](CO)N4CCCCN(S(=O)(=O)c5cccs5)C[C@@H]34)cc2)c1	none
CN1CCCCN2[C@H](CO)[C@H](c3ccc(C4=CCCC4)cc3)[C@H]2C1	DENV2 CPE 29
C[C@H]1CN([C@@H](C)CO)C(=O)c2cc(-c3cncnc3)cnc2O[C@H]1CN(C)C(=O)Cc1ccccc1	none
Cc1noc(C)c1NC(=O)Nc1ccc2c(c1)C(=O)N([C@H](C)CO)C[C@@H](C)[C@H](CN(C)C(=O)Nc1c(C)noc1C)OCCCC[C@@H](C)O2	none (no result: C2C12 statin)
COc1cc(C)ccc1OCCCOc1cc(C)ccc1Cl	C2C12 statin 156 (no result: DENV2 CPE, XiGFP reactiv)
COc1ccc(Cl)cc1NS(=O)(=O)c1c(C)[nH]c(=O)[nH]c1=O	C2C12 statin 87
CCCNC(=O)Nc1ccc2c(c1)C(=O)N(C)C[C@H](OC)[C@H](C)CN(CCC(F)(F)F)[C@@H](C)CO2	none (no result: DENV2 CPE, Cneo AK release)
O=C(NC1CCCCC1)N[C@H]1C=C[C@@H](CC(=O)N2CCOCC2)O[C@H]1CO	DENV2 CPE inconclusive, Cneo AK release 103.9
N#C[C@@H]1[C@@H](c2ccccc2-c2ccc(F)cc2)[C@H](CO)N1c1ncc(-c2ccccc2)s1	DENV2 CPE 76 (no result: C2C12 statin, Cneo AK release)
N#C/C(=C\c1ccc(N2CCCCC2)o1)C(=O)Nc1cccc(Br)c1	XiGFP reactiv 94 (no result: C2C12 statin, DENV2 CPE, Cneo AK release)
C[C@@H]1CN([C@H](C)CO)C(=O)c2cc(C3=CCCC3)cnc2O[C@H]1CN(C)C(=O)Nc1cccc(F)c1	none
CN1C(=O)[C@@H]2[C@@H](CC(COc3ccccc3)=C3[C@@H](c4ccccc4)OB(O)C[C@@H]32)C1=O	none (no result: C2C12 statin, XiGFP reactiv)
O=S(=O)(c1cccc(F)c1)N1CC[C@@H]2[C@@H](CO)Nc3ccc(C#Cc4cccc(F)c4)cc3[C@@H]21	DENV2 CPE 22.8
COc1cccc(S(=O)(=O)Nc2ccc3c(c2)C(=O)N(C)C[C@H](OC)[C@H](C)CN[C@@H](C)CO3)c1	DENV2 CPE 20!
Cc1ccc(N(C(=O)c2ccccn2)C2(C(=O)NC3CCCC3)CCCCC2)cc1	none (no result: DENV2 CPE, XiGFP reactiv)
O=C(NC1CCCC1)[C@H]1[C@H](CO)[C@H]2Cn3c(cccc3=O)[C@H]2N1CC1CCOCC1	none (no result: C2C12 statin, Cneo AK release)
COc1cccc(CN(C)S(=O)(=O)c2cccs2)c1	DENV2 CPE 25
Cc1ccc(C2OC(=O)c3ccccc32)cc1 (stereo not given)	C2C12 statin 133 (no result: DENV2 CPE)
C[C@@H]1CN([C@H](C)CO)C(=O)c2cc(NS(=O)(=O)c3cccs3)ccc2O[C@H]1CN(C)S(=O)(=O)c1cccs1	none (no result: DENV2 CPE, Cneo AK release)
C[C@H](CO)N1C[C@H](C)[C@@H](CN(C)Cc2ccc(Cl)c(Cl)c2)Oc2ccc(NS(=O)(=O)c3ccc(Cl)cc3)cc2CC1=O	C2C12 statin 84
COc1ccc(CN(C)C[C@H]2Oc3c(NC(=O)c4cnccn4)cccc3C(=O)N([C@@H](C)CO)C[C@@H]2C)cc1	none
O=C(c1ccc2c(c1)OCO2)N1CC(=O)N2[C@H](CO)[C@H](c3ccc(-c4ccccc4)cc3)[C@@H]2C1	DENV2 CPE 49 (no result: C2C12 statin, Cneo AK release)
CCCc1c(C(=O)Nc2cc(C(C)(C)C)on2)cnn1-c1ccccc1	DENV2 CPE 29 (no result: Cneo AK release)
C[C@@H]1CCCCO[C@@H](CN(C)C(=O)Nc2ccc(F)cc2)[C@H](C)CN([C@H](C)CO)C(=O)c2cc(NC(=O)c3ccncc3)ccc2O1	DENV2 CPE 27 (no result: C2C12 statin)
C[C@@H]1CN([C@@H](C)CO)C(=O)Cc2cc(NC(=O)CCCCCC(=O)Nc3ccccc3N)ccc2O[C@H]1CN(C)Cc1ccc(C(F)(F)F)cc1	C2C12 statin inconclusive, DENV2 CPE 50
COc1ccc([C@H]2C(C(=O)O)=C[C@@H](C(C)(C)C)N2S(=O)(=O)c2ccccc2)cc1	DENV2 CPE 82.9
COc1cccc(NC(=O)N(C)C[C@H]2Oc3ncc(C#Cc4ccc(F)cc4)cc3C(=O)N([C@@H](C)CO)C[C@@H]2C)c1	C2C12 statin inconclusive
C[C@@H]1CN([C@@H](C)CO)C(=O)Cc2cc(NC(=O)CCCCCC(=O)Nc3ccccc3N)ccc2O[C@@H]1CN(C)Cc1ccc2c(c1)OCO2	DENV2 CPE 60
C[C@H]1CCCCO[C@H](CN(C)C(=O)CCCN(C)C)[C@@H](C)CN([C@@H](C)CO)C(=O)c2cc(NS(=O)(=O)c3cccs3)ccc2O1	DENV2 CPE 23.3 (no result: C2C12 statin, Cneo AK release)
C[C@@H]1CCCCO[C@@H](CN(C)Cc2ccc(C(=O)O)cc2)[C@@H](C)CN([C@H](C)CO)C(=O)c2cc(NC(=O)C3CCCCC3)ccc2O1	DENV2 CPE inconclusive (no result: C2C12 statin)
C[C@@H]1CN([C@@H](C)CO)C(=O)c2c(c3ccccc3n2C)-c2ccccc2CO[C@H]1CN(C)Cc1cccc(F)c1	none (no result: C2C12 statin, Cneo AK release)
COc1ccc(S(=O)(=O)N(C)C[C@H]2OCCCC[C@@H](C)Oc3ccc(NC(=O)CCCN(C)C)cc3C(=O)N([C@H](C)CO)C[C@@H]2C)cc1	none (no result: C2C12 statin)
CSc1nsc(SCC(=O)N2CCCc3ccccc32)n1	C2C12 statin 92 (no result: DENV2 CPE, XiGFP reactiv)
C[C@H]1CN([C@@H](C)CO)C(=O)c2cccc(NC(=O)C3CCCCC3)c2O[C@@H]1CN(C)C(=O)Nc1ccc2c(c1)OCO2	DENV2 CPE 58
O=C(C[C@@H]1CC[C@H]2[C@@H](COC[C@@H](O)CN2S(=O)(=O)c2ccc(F)cc2)O1)NCC1CCCCC1	none
CCCCN1CC(=O)N2[C@H](c3ccc(OC)cc3)[C@@H]3C(=O)N(CC)C(=O)[C@@H]3[C@]2(Cc2ccccc2)C1=O	none
O=C(Cc1ccncc1)NCC[C@@H]1CC[C@@H](NC(=O)Nc2ccc(Cl)cc2)[C@@H](CO)O1	none
COc1ccc(S(=O)(=O)Nc2ccc3c(c2)CC(=O)N([C@H](C)CO)C[C@@H](C)[C@H](CN(C)Cc2ccc(C(F)(F)F)cc2)O3)cc1	C2C12 statin 78.9
CS(=O)(=O)N1CC2(C1)[C@@H](c1ccccc1)[C@@H](CO)N2Cc1ccccc1	DENV2 CPE 27.5 (no result: C2C12 statin, Cneo AK release)
C[C@H](CO)N1C[C@H](C)[C@@H](CN(C)C(=O)Nc2ccc3c(c2)OCO3)Oc2c(NS(=O)(=O)c3ccc(F)cc3)cccc2C1=O	DENV2 CPE 48!
